Measured values published in ChEMBL document CHEMBL1121810, “Antihypertensive activity of 6-arylpyrido[2,3-d]pyrimidin-7-amine derivatives” (1981).

Legend:
Format in all cases: functional
Conditions in all cases: route oral
Rattus norvegicus [1] = experiment: Effect on heart rate of spontaneously hypertensive rats, 24 hr after peroral administration at 50 mg/kg
Outline: (§1)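 Heart rate was derived from the pulsatile arterial pressure signal in conscious catheterized male SHR (22-24 weeks, 250-350 g), with continuous monitoring sampled 3 min per 30 min. Drug was given by gavage as a 4% gum acacia suspension at 2 mL/kg, dose as free base, to groups of 3-4 rats with mean pressure >150 mmHg. Individual 30-min means were compared with pretreatment values.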

Rattus norvegicus [2] = experiment: Maximum percent decrease in heart rate of spontaneously hypertensive rats, 8 hours after peroral administration of 50 mg/kg of compound
Outline: (§2)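 Conscious male SHR (Kyoto-Wistar origin, 22-24 weeks, 250-350 g; mean BP >150 mmHg, pulse pressure >25 mmHg) with indwelling catheters, ~0.8 mL heparinized saline/day. Dosed by gavage as a 4% gum acacia suspension, 2 mL/kg, free-base doses, 3-4 rats per group. Heart rate was derived from the pulsatile pressure signal, sampled 3 min every 30 min, and 30-min means were compared with pretreatment values.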

Rattus norvegicus [3] = experiment: Effect on heart rate of spontaneously hypertensive rats, 10 hr after peroral administration at 50 mg/kg; outline: as §1
Rattus norvegicus [4] = experiment: Effect on heart rate of spontaneously hypertensive rats, 2 hr after peroral administration at 50 mg/kg; outline: as §1
Rattus norvegicus [5] = experiment: Maximum percent decrease in heart rate of spontaneously hypertensive rats, 5 hours after peroral administration of 50 mg/kg of compound; outline: as §2
Rattus norvegicus [6] = experiment: Maximum percent decrease in heart rate of spontaneously hypertensive rats, 6 hours after peroral administration of 50 mg/kg of compound; outline: as §2
Rattus norvegicus [7] = experiment: Effect on heart rate of spontaneously hypertensive rats, 18 hr after peroral administration of 50 mg/kg of compound; outline: as §1
Rattus norvegicus [8] = experiment: Blood pressure rating in spontaneously hypertensive rats, 2 hr after peroral administration of 50 mg/kg of compound
Outline: (§3)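 Conscious male SHR (Kyoto-Wistar origin, 22-24 weeks, 250-350 g) with indwelling catheters, given about 160 units heparin/day in saline. Only rats with mean blood pressure >150 mmHg and pulse pressure >25 mmHg were used, in groups of 3-4. Dosing was oral gavage at 2 mL/kg in 4% gum acacia suspension, as free base. Pressure was sampled 3 min of every 30 min, and 30-min means were compared with pretreatment values.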

Rattus norvegicus [9] = experiment: Blood pressure rating in spontaneously hypertensive rats, 24 hr after peroral administration of 50 mg/kg of compound; outline: as §3
Rattus norvegicus [10] = experiment: Blood pressure rating in spontaneously hypertensive rats, 10 hr after peroral administration of 50 mg/kg of compound; outline: as §3
Rattus norvegicus [11] = experiment: Maximum percent decrease in heart rate of spontaneously hypertensive rats, 2 hours after peroral administration of 50 mg/kg of compound; outline: as §1
Rattus norvegicus [12] = experiment: Maximum percent decrease in heart rate of spontaneously hypertensive rats, 3 hours after peroral administration of 50 mg/kg of compound; outline: as §1
Rattus norvegicus [13] = experiment: Effect on heart rate of spontaneously hypertensive rats, 2 hr after peroral administration of 10 mg/kg of compound; outline: as §1
Rattus norvegicus [14] = experiment: Effect on heart rate of spontaneously hypertensive rats, 24 hr after peroral administration of 10 mg/kg of compound; outline: as §1
Rattus norvegicus [15] = experiment: Maximum percent decrease in heart rate of spontaneously hypertensive rats, 28 hours after peroral administration of 50 mg/kg of compound; outline: as §1
Rattus norvegicus [16] = experiment: Effect on heart rate of spontaneously hypertensive rats,18hours after peroral administration of 50 mg/kg of compound; outline: as §1
Rattus norvegicus [17] = experiment: Effect on heart rate of spontaneously hypertensive rats, 10 hr after peroral administration of 10 mg/kg of compound; outline: as §1
Rattus norvegicus [18] = experiment: Max effect on heart rate of spontaneously hypertensive rats, 3-5 hr after peroral administration of 10 mg/kg of compound; outline: as §1
Rattus norvegicus [19] = experiment: Maximum effect on heart rate of spontaneously hypertensive rats, 3-5 hr after peroral administration of 10 mg/kg of compound; outline: as §1
Rattus norvegicus [20] = experiment: Maximum effect on heart rate of spontaneously hypertensive rats, 18 hours after peroral administration of 10 mg/kg of compound; outline: as §1
Rattus norvegicus [21] = experiment: Effect on heart rate of spontaneously hypertensive rats, 24 hr after peroral administration of 3 mg/kg of compound; outline: as §1
Rattus norvegicus [22] = experiment: Effect on heart rate of spontaneously hypertensive rats, 2 hr after peroral administration of 3 mg/kg of compound; outline: as §1

Structure (SMILES)	Activity rating (Rattus norvegicus [1])	Activity rating (Rattus norvegicus [3])	Activity rating (Rattus norvegicus [4])	further results
Cc1nc(C)c2cc(-c3ccccc3C)c(N)nc2n1	0	0	0	Decrease (Rattus norvegicus [2]): 11%
Cc1cccc(-c2cc3cncnc3nc2N)c1C	0	0	0	
CCc1ncc2cc(-c3ccccc3Cl)c(N)nc2n1	0	0	0	
Cc1ncc2cc(-c3ccc(Cl)c(Cl)c3)c(N)nc2n1		0	0	
Cc1ncc2cc(-c3c(C)cccc3Br)c(N)nc2n1	0	1	0	Decrease (Rattus norvegicus [5]): 18%
Cc1nc(C)c2cc(-c3c(Cl)cccc3Cl)c(N)nc2n1		3	2	Decrease (Rattus norvegicus [6]): 32%; Activity rating (Rattus norvegicus [7]): 2
Nc1nc2nc(/C=C/c3ccccc3)ncc2cc1-c1c(Cl)cccc1Cl				Activity rating (Rattus norvegicus [8]): 0; Activity rating (Rattus norvegicus [9]): 0; Decrease (Rattus norvegicus [6]): 13%; Activity rating (Rattus norvegicus [10]): 1
Nc1nc2nc(C3CC3)ncc2cc1-c1c(Cl)cccc1Cl				Activity rating (Rattus norvegicus [8]): 0; Activity rating (Rattus norvegicus [9]): 0; Activity rating (Rattus norvegicus [10]): 0
Cc1ncc2cc(-c3cccc(Br)c3C)c(N)nc2n1	0	0	0	
Cc1ncc2cc(-c3ccco3)c(N)nc2n1				Activity rating (Rattus norvegicus [8]): 0; Activity rating (Rattus norvegicus [9]): 0; Activity rating (Rattus norvegicus [10]): 0
Nc1nc2nc(C3CC3)ncc2cc1-c1ccccc1Br				Activity rating (Rattus norvegicus [8]): 0; Activity rating (Rattus norvegicus [9]): 0; Activity rating (Rattus norvegicus [10]): 0
Nc1nc2ncncc2cc1-c1cccnc1	0	0	0	
CCc1ccccc1-c1cc2cncnc2nc1N	0	0	3	Decrease (Rattus norvegicus [11]): 33%
CCc1ccccc1-c1cc2cnc(C)nc2nc1N	0	0	0	
Cc1cc(C)c(-c2cc3cnc(C)nc3nc2N)c(C)c1	0	0	1	Decrease (Rattus norvegicus [11]): 18%
Cc1cccc(C)c1-c1cc2cncnc2nc1N		0	1	Decrease (Rattus norvegicus [12]): 12%
Nc1nc2ncncc2cc1-c1ccccc1C(F)(F)F	0	0	0	
Nc1nc2ncncc2cc1-c1c(Cl)cccc1Br		2	1	Activity rating (Rattus norvegicus [13]): 1; Activity rating (Rattus norvegicus [14]): 1; Decrease (Rattus norvegicus [15]): 28%; Activity rating (Rattus norvegicus [16]): 1; Activity rating (Rattus norvegicus [17]): 1
Nc1nc2ncncc2cc1-c1ccccc1Br		1	0	Activity rating (Rattus norvegicus [18]): 0; Activity rating (Rattus norvegicus [7]): 1; Decrease (Rattus norvegicus [5]): 16%
Cc1ncc2cc(-c3c(Cl)cccc3Br)c(N)nc2n1	2	2	2	Activity rating (Rattus norvegicus [19]): 1; Activity rating (Rattus norvegicus [20]): 0; Decrease (Rattus norvegicus [5]): 26%
Cc1ncc2cc(-c3cccc(C)c3C)c(N)nc2n1	0	0	0	
Cc1ncc2cc(-c3c(C)cccc3C)c(N)nc2n1	0	0	0	
Clc1cccc(Cl)c1NC1=NCCN1 [CLONIDINE]				Activity rating (Rattus norvegicus [21]): 2; Activity rating (Rattus norvegicus [22]): 0
